Screening data (PubChem BioAssay)
Sampled rows, rich in hits. Any-hit rate of the full collection: about 2.2%.
Neddylation inh – inhibitors of human cullin neddylation; 0.58% of 360,000 active; P61081+Q13564; TR-FRET cullin neddylation, biochemical; inhibition, % at 25 µM; AID 651699; in the data active = inhibition above about 36%
HKDC1 inh – blocks human hexokinase HKDC1 activity. 0.16% of 340,000 active. Q2TB90. AID 493160. recombinant HKDC1, G6PDH/diaphorase resazurin coupled fluorescence. inhibition, % at 20 µM;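 active = inhibition above about 35% when tested at 20 µM, limit read from the data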;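 note: plate controls were DMSO wells with enzyme for no effect and DMSO wells lacking enzyme for full effect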
Target sequence (Q2TB90 whole entry, looked up): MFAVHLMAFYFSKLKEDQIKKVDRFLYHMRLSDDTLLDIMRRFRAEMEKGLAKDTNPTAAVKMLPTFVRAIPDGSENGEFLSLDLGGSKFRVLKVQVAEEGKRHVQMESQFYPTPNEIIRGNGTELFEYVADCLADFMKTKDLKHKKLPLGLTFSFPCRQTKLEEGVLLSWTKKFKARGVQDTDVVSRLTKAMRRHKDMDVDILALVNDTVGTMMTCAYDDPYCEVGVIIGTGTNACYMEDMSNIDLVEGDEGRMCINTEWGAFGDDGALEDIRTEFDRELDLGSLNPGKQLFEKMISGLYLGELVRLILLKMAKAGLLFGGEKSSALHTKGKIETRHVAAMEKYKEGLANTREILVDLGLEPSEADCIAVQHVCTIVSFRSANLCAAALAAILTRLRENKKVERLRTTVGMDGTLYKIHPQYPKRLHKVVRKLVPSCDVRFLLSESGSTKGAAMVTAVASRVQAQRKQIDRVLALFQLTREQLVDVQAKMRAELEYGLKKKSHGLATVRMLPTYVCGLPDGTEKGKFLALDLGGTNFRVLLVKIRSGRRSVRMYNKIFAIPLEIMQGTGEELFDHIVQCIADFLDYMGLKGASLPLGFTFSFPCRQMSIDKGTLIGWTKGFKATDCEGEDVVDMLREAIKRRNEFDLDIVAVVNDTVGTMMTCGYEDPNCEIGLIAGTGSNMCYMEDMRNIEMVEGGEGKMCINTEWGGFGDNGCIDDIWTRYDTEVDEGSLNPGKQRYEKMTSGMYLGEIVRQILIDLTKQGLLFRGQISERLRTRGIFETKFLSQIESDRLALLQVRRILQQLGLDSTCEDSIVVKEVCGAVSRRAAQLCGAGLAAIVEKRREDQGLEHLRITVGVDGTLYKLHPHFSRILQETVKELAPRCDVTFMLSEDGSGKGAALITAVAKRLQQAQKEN
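Test system: HK5 enzyme. Quantity: 5 µg/mL HK5 final. Reagent: glucose and ATP substrates. Schedule: 90 min reaction incubation at room temperature, dark. Technique: resazurin-to-resorufin fluorescence via G6PDH and diaphorase coupling, 525/613 nm. Control set: DMSO wells with and without enzyme mix.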
M18AAP inhibitor – blocks P. falciparum M18 aspartyl aminopeptidase. recombinant PfM18AAP, H-Glu-NHMec fluorogenic cleavage. inhibition, % at 7.35 µM. 1.2% of 290,000 active. AID 1822;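 active = inhibition above the campaign mean inhibition over all tested compounds plus 3 SD, cut at about 28% in these data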;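 note: 0% = plate median of test compound wells and 100% = 2 mM ZnCl2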
PfGluPho inh – PfG6PD (Plasmodium falciparum) enzyme inhibition; PfGluPho enzyme, NADPH resazurin-diaphorase fluorescence; inhibition, % at 20 µM; 0.78% of 350,000 active;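 active = inhibition reaching at least a set limit at 20 µM in the primary screen, cut at about 59% in these data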;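 note: 0% = DMSO wells with substrate and 100% = DMSO wells lacking glucose-6-phosphate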
HKDC1 act conf – confirmation of human HKDC1 activators. AID 504708. recombinant HKDC1, G6PDH/diaphorase resazurin fluorescence; stronger effect = lower value. inhibition, % at 20 µM. shares compounds with HKDC1 inh. 14% of 740 active;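 active = inhibition at or below a set negative limit, negative inhibition meaning the enzyme was activated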
PfGluPho conf – confirmation of Plasmodium falciparum G6PD inhibitors. inhibition, % at 20 µM. AID 504753. 34% of 2,400 active. shares compounds with PfGluPho inh. recombinant PfGluPho, NADPH-diaphorase-resazurin fluorescence;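 active = inhibition of at least 50% at 20 µM in any single replicate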;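 note: 0% = DMSO with substrate and 100% = DMSO lacking glucose-6-phosphate substrate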
Diaphorase 10uM – counter-screen for P. falciparum G6PD inhibitors: diaphorase inhibitors, oxidizers. shares compounds with PfGluPho inh. diaphorase-coupled resazurin reduction, fluorescence, NADPH 10 uM. inhibition, % at 20 µM. 39% of 820 active;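 active = average inhibition reaching 50% or more with the compound at 20 µM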;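 note: resorufin red fluorescence formed as diaphorase reduces resazurin using NADPH; 0% = DMSO with enzyme and 100% = DMSO without enzyme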
Diaphorase 30uM – counter-screen for P. falciparum G6PD inhibitors: diaphorase inhibitors, oxidizers; shares compounds with PfGluPho inh; Diaphorase/resazurin coupled assay, resorufin fluorescence, 30 uM NADPH; inhibition, % at 20 µM; 29% of 820 active; AID 504863;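 active = inhibition averaging 50% or more, tested at 20 µM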;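 note: 0% = DMSO with enzyme and 100% = DMSO wells lacking diaphorase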
* hit, by the source's call; · = not tested or not shown; ! = a repeat was not active.

SMILES	Neddylation inh	HKDC1 inh	M18AAP inhibitor	PfGluPho inh	HKDC1 act conf	PfGluPho conf	Diaphorase 10uM	Diaphorase 30uM
CC1=NOC(=O)/C1=C\c1ccc(-c2ccc(Cl)cc2Cl)o1	-4	54*	15	70*	47	-26	·	·
COc1cc(/C=C2\SC(c3ccc(C)cc3)=NC2=O)cc(OC)c1O	25	48*	17	75*	32	53*	7	13
CCNC(=O)CCSc1nc(C)cc(C)n1	8	-6	24	31	·	·	·	·
O=C(O)c1ccc(NC(=S)NC(=O)c2cccnc2)cc1	0	-1	14	3	·	·	·	·
CCNC(=O)C1(C)CCCN(C(=O)Cc2ccc(OC)c(OC)c2)C1 (stereo not given)	6	·	·	·	·	·	·	·
CCN(CC)CCNc1cc(C)nc2c1C(=O)C(=O)C=C2N1CCCCC1	-16	45*	11	75*	58	47	·	·
COC(=O)CCC(=O)Nc1sc(Cc2ccccc2)c(C)c1C(N)=O	-1	-44	12	75*	-23	63*	27	-2
COc1ccc(NC(=O)c2cc3ccccc3cc2O)cc1	35	38*	0	70*	-13	28	·	·
CC(=O)N1CCN(S(=O)(=O)c2cccc(C(=O)NCCc3ccc(Cl)cc3)c2)CC1	-8	-2	·	-5	·	·	·	·
COc1ccc(CN2C=C3C(=O)C(C)(OC(=O)C4CCCC4)C(=O)C=C3C=C2c2ccsc2)cc1 (stereo not given)	-31	35*	·	67*	-19	38	·	·
COc1ccc(N=C2C(=S)N(c3ccc(OC)cc3)C(=NS(=O)(=O)c3ccccc3)N2c2ccccc2)cc1	4	-69	·	84*	-5	68*	-26	-16
CC(NC(=O)C(NS(=O)(=O)c1cccc2nsnc12)C(C)C)c1ccccc1 (stereo not given)	-43	-5	2	-4	·	·	·	·
O=C(C1=C(c2ccccc2)C(=O)c2ccccc2C1=O)c1ccccc1	-25	58*	0	116*	52	79*	84*	81*
O=C1CCN(Cc2ccccc2)S(=O)(=O)c2c(F)cc(F)cc21	-10	1	·	10	·	·	·	·
N#Cc1c(NC(=O)CSc2nc(N)cc(=O)[nH]2)sc2c1CCCCCC2	-3	-5	-1	-17	·	·	·	·
O=C1/C(=C\c2ccc(Cl)c(Cl)c2)CN(C(=O)CCN2CCOCC2)C/C1=C/c1ccc(Cl)c(Cl)c1	4	61*	·	60*	17	25	·	·
COc1ccc(OC)c(CNS(=O)(=O)c2c(C)nc3scc(C)n3c2=O)c1	-8	4	0	-1	·	·	·	·
Cc1cc(C)nc(/N=c2/ssnc2Cl)c1	·	-137	29*	98*	-84*	26	·	·
COc1ccccc1CNCc1cccc(Oc2ccccc2)c1	6	3	2	-15	·	·	·	·
Cc1cc(C)n2cc(CSc3nc4cc(Cl)ccc4o3)nc2n1	·	25	4	20	·	·	·	·
Cc1c(OCc2nn[nH]n2)ccc2c3c(c(=O)oc12)CCCC3	·	9	7	-37	·	·	·	·
Cc1cc(C)c(S(=O)(=O)Nc2cc(SCC(=O)O)c(O)c3ccccc23)cc1C	·	54*	-5	107*	41	98*	52*	39
COC1=C(OC)C(=O)C(Sc2ccc3ccccc3c2)=CC1=O	-72	71*	·	128*	71	106*	82*	38
COc1cc(N=c2ssnc2Cl)c(OC)cc1Cl	-21	-46	29*	105*!	-57*	64*	-15	-18
CCc1cccc(NC(=O)COC(=O)c2c(C)nn(-c3ccccc3)c2C)c1	-1	·	·	21	·	·	·	·
SMILES	Neddylation inh	HKDC1 inh	M18AAP inhibitor	PfGluPho inh	HKDC1 act conf	PfGluPho conf	Diaphorase 10uM	Diaphorase 30uM
O=C1C(Nc2ccc(O)cc2)=C/C(=N/S(=O)(=O)c2cccs2)c2ccccc21	-72	60*	4	114*	57	60*	67*	65*
CN(C)c1ncc(C2=C(Cl)C(=O)C(N3CCCC3)=C(Cl)C2=O)s1	0	35*	23	91*	20	98*	35	30
Cc1ccc(NC(=O)c2sc3nc(N4CCOCC4)c4c(c3c2N)CCCC4)cc1	-153	·	·	36	·	·	·	·
C=CC(=O)N1C/C(=C/c2ccc(F)cc2)C(=O)/C(=C\c2ccc(F)cc2)C1	10	36*	·	62*	4	14	·	·
CSc1nc2c(C)c(C)c(C)c(C)c2[nH]1	0	4	-2	5	·	·	·	·
O=C(Cc1ccc(NS(=O)(=O)c2ccc(Cl)c(Cl)c2)cc1)NCCN1CCOCC1	7	-1	·	1	·	·	·	·
Cc1ccc(S(=O)(=O)N(C(=O)c2ccncc2)c2ccc(OC(=O)c3ccncc3)c3ccccc23)cc1	1	32	1	74*	16	56*	16	-10
O=C(Nc1ccc(N2CCCC2)cc1)c1cccc(-c2cc3ccccc3oc2=O)c1	6	-40	4	68*	-25*	58*	-21	-29
CCCC(=O)NC1=C(Cl)C(=O)c2ccccc2C1=O	2	60*	·	128*	81	116*	99*	97*
COc1cccc(C(C(=O)NCC2CCCO2)N(C(=O)Cn2nnc3ccccc32)c2ccc(NC(C)=O)cc2)c1OC (stereo not given)	2	-5	1	1	·	·	·	·
Cc1ccc2nc(NCc3ccccc3)c(C=NCc3ccccc3)c(=O)n2c1	18	3	-7	17	·	·	·	·
CCOc1ccccc1C=C1SC(=S)N(CC)C1=O	-3	6	·	-7	·	·	·	·
CCN(CC)c1ccc(C(=C2C=CC(=[N+](CC)CC)C=C2)c2ccc(N(CC)CC)cc2)cc1	36	54*	·	92*	12	85*	35	22
O=C1C(=O)c2c(C(=O)c3ccccc3)coc2-c2ccccc21	-13	51*	10	117*	53	107*	94*	100*
Cc1ccc(SC2=C(N(C)C)C(=O)c3ccccc3C2=O)cc1	-32	57*	·	65*	60	14	·	·
CCOc1ccc(NC(=O)CCC(=O)c2ccc(F)cc2)cc1	0	-8	7	-6	·	·	·	·
Cc1ccc(SSc2cc(C)ccc2N)c(N)c1	-7	-44	·	64*	-21	42	·	·
CCc1noc(C)c1C(=O)Nc1nnc(C2CCCCC2)s1	·	·	5	·	·	·	·	·
NC1=C(Br)C(=O)c2ncccc2C1=O	-88	38*	·	108*	51	86*	78*	74*
CC(C#N)(NC(=O)CN1CCN(S(=O)(=O)c2ccccc2Cl)CC1)C1CC1 (stereo not given)	-5	-3	·	2	·	·	·	·
CC(OC(=O)c1cc(O)c2ccccc2c1O)C(=O)Nc1ccc(C(N)=O)cc1 (stereo not given)	-10	39*	·	72*	28	33	·	·
CN(C)Cc1cc(O)c(CN(C)C)cc1O	39*	47*	28	78*	70	88*	43	17
